In data set [1] the test system is Human immunodeficiency virus 1. The data set is described as follows: Antiviral activity against Human immunodeficiency virus 1 infected in human 293T cells assessed as inhibition of viral replication after 48 hrs by luminescence analysis. It is filed as functional, organism-based. Conditions: Human immunodeficiency virus 1, HEK-293T. The gist of the method: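 Single-cycle, nonreplicative phenotypic assay against wild-type HIV-1, using virus-like particles made with an HIV-1 retroviral vector system. Compounds incubated with 293T cells and VLPs for 48 h. Inhibition quantified by luminescence and reported as IC50 (μM).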

Data set [2] is described as follows: Cytotoxicity against human 293T cells after 48 hrs by colorimetric analysis. It is filed as cell-based. Conditions: HEK-293T cells.

What is called IC50 is the concentration that inhibits the measured activity by half. One may read the CC50 as the concentration that lowers cell viability or growth by half. On to `NC(=O)c1[nH]c2ccc(Cl)cc2c1C1(c2ccccc2)CC1`, for which, in data set [1], the IC50 was 0.096 µM. Also, in data set [2], the midpoint of cytotoxicity, the CC50 at 48 h, lay at 14.2 µM.

For `O=C(O)c1[nH]c2ccc(Cl)cc2c1C1(c2cccs2)CC1`, the IC50 in data set [1] was 48.2 µM. In data set [2], half-maximal cytotoxicity (CC50 at 48 h) was put at 140 µM.

As to `CCOC(=O)c1[nH]c2ccc(Cl)cc2c1C1(c2cccs2)CC1`, the IC50 in data set [1] worked out at 0.065 µM. Also, the midpoint of cytotoxicity in data set [2], the CC50 at 48 h, lay at 67.1 µM.

For the compound `OCc1[nH]c2ccc(Cl)cc2c1C1(c2cccs2)CC1`, the half-maximal inhibitory concentration (IC50) in data set [1] is 14.4 µM. The compound further came in with a CC50 at 48 h in data set [2] of 36.6 µM.

For `CCOC(=O)c1[nH]c2ccc(Br)cc2c1C1(c2ccccc2)CC1`, the IC50 in data set [1] worked out at 0.066 µM. In data set [2], this compound returned a CC50 at 48 h of 24.5 µM.

For `CCOC(=O)c1[nH]c2ccc(Cl)cc2c1C1(c2ccccc2)CC1`, the IC50 in data set [1] turned out to be 0.085 µM. For the same compound, the CC50 at 48 h in data set [2] is 30.3 µM.

Consider `NC(=O)c1[nH]c2ccc(Cl)cc2c1C1(c2cccs2)CC1`, for which, in data set [1], the IC50 came to 0.121 µM. In data set [2], this compound yielded a CC50 at 48 h of 25.6 µM.

As for `CCOC(=O)c1[nH]c2ccc(Cl)cc2c1C1(C)CC1`, the IC50 in data set [1] came to 2.25 µM. In data set [2], this compound displayed a CC50 at 48 h of 44.3 µM.

Consider `Cc1ccnc2c1NC(=O)c1cccnc1N2C1CC1` [NEVIRAPINE], for which the IC50 in data set [1] turned out to be 0.087 µM.

Turning to `OCc1[nH]c2ccc(Cl)cc2c1C1(c2ccccc2)CC1`, the IC50 in data set [1] was 8.25 µM. Also, the midpoint of cytotoxicity in data set [2], the CC50 at 48 h, lay at 34.1 µM.

With `O=C(O)c1[nH]c2ccc(Cl)cc2c1C1(c2ccccc2)CC1`, the IC50 in data set [1] came out at 28.5 µM. Moreover, in data set [2], the CC50 at 48 h was 92.3 µM.
